In ChEMBL document CHEMBL4387709, “Discovery of Quinoline Analogues as Potent Antivirals against Enterovirus D68 (EV-D68)” (J Med Chem, 2019):

Experiments:
[1] = tested on: enterovirus D68; test: Antiviral activity against Enterovirus D68 US/KY/14-18953 infected in human RD cells assessed as inhibition of virus-induced cytopathic effect incubated for 5 mins under shaking condition and measured after 3 days by neutral red dye-based photometric method; type: functional, organism-based; settings: Enterovirus D, US/KY/14-18953, RD
Outline: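 RD cells seeded one day ahead to ~90% confluence, PBS (Mg/Ca) wash, infected at ~MOI 0.01 with EV-D68 in DMEM/2% FBS/30 mM MgCl2 at 33 °C, 5% CO2. Compounds and 1% P/S added after 1 h. Plates shaken ~5 min, held 3 days, viable cells stained with neutral red (66 µg/ml), A540 read. EC50 from dose-response fits, triplicates.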

[2] = tested on: RD; test: Cytotoxicity against human RD cells after 3 days by neutral red dye-based photometric method; type: cell-based; settings: rd, 72 h
[3] = Selectivity index, ratio of CC50 for human RD cells to EC50 for Enterovirus D68 US/KY/14-18953 infected in human RD cells; type: toxicity, cell-based; settings: read-out: Ratio CC50/EC50

Structure (SMILES): CCN(CC)CCNC(=O)c1cc(-c2ccc(OC)cc2)nc2ccccc12
- EC50 [1]: 2.4 µM
- CC50 [2]: 31.6 µM
- selectivity ratio [3]: 13.2

Structure (SMILES): CC(C)Oc1cc(C(=O)NCCN2CCCC2)c2ccccc2n1
- EC50 [1]: 1.7 µM
- CC50 [2]: 36.9 µM
- selectivity ratio [3]: 21.7

Structure (SMILES): CCN(CC)CCNC(=O)c1cc(-c2ccccc2)nc2ccc(F)cc12
- EC50 [1]: 1.3 µM
- CC50 [2]: 24.9 µM
- selectivity ratio [3]: 19.2

Structure (SMILES): CN(C)CCCNC(=O)c1cc(-c2cccs2)nc2ccccc12
- EC50 [1]: 0.7 µM
- CC50 [2]: 40.5 µM
- selectivity ratio [3]: 57.9

Structure (SMILES): CCN(CC)CCNC(=O)c1cc(-c2cccc(OC)c2)nc2ccccc12
- EC50 [1]: 1.6 µM
- CC50 [2]: 36.5 µM
- selectivity ratio [3]: 22.8

Structure (SMILES): CCN(CC)CCNC(=O)c1cc(OCC(F)(F)F)nc2ccccc12
- EC50 [1]: 3.5 µM
- CC50 [2]: 33.1 µM
- selectivity ratio [3]: 9.5

Structure (SMILES): CCCOc1cc(C(=O)NCCN(CC)CC)c2ccccc2n1
- EC50 [1]: 4.9 µM
- CC50 [2]: 46.7 µM
- selectivity ratio [3]: 9.5

Structure (SMILES): CCN(CC)CCNC(=O)c1cc(-c2ccc3c(c2)OCCO3)nc2ccccc12
- EC50 [1]: 9 µM
- CC50 [2]: 49.9 µM
- selectivity ratio [3]: 5.5

Structure (SMILES): CC(C)Oc1cc(C(=O)NCCN2CCOCC2)c2ccccc2n1
- EC50 [1]: 17.5 µM
- CC50 [2]: > 250 µM
- selectivity ratio [3]: > 14.3

Structure (SMILES): CC(C)Oc1cc(C(=O)NCCN2CCN(C)CC2)c2ccccc2n1
- EC50 [1]: 25.9 µM
- CC50 [2]: 88.8 µM
- selectivity ratio [3]: 3.4

Structure (SMILES): CCN(CC)CCNC(=O)c1cc(-c2ccccc2OC)nc2ccccc12
- EC50 [1]: 13.9 µM
- CC50 [2]: 75.9 µM
- selectivity ratio [3]: 5.5

Structure (SMILES): COc1ccc2nc(-c3ccccc3)cc(C(=O)NCCN(C)C)c2c1
- EC50 [1]: 8.1 µM
- CC50 [2]: 31.8 µM
- selectivity ratio [3]: 3.9

Structure (SMILES): CCN(CC)CCNC(=O)c1cc(-c2cnn(C)c2)nc2ccccc12
- EC50 [1]: > 100 µM
- CC50 [2]: 251 µM

Structure (SMILES): CCN(CC)CCNC(=O)c1cc(-c2ccsc2)nc2ccccc12
- EC50 [1]: 1 µM
- CC50 [2]: 46.9 µM
- selectivity ratio [3]: 46.9

Structure (SMILES): CCN(CC)CCNC(=O)c1cc(OCc2ccccc2)nc2ccccc12
- EC50 [1]: 1.1 µM
- CC50 [2]: 13.5 µM
- selectivity ratio [3]: 12.3

Structure (SMILES): CCOc1cc(C(=O)NCCN(CC)CC)c2ccccc2n1
- EC50 [1]: 5.9 µM
- CC50 [2]: 165 µM
- selectivity ratio [3]: 27.9

Structure (SMILES): CCOCCOc1cc(C(=O)NCCN(CC)CC)c2ccccc2n1
- EC50 [1]: 12.2 µM
- CC50 [2]: 144 µM
- selectivity ratio [3]: 11.8

Structure (SMILES): CCN(CC)CCNC(=O)c1cc(OC(C)C)nc2ccccc12
- EC50 [1]: 2.5 µM
- CC50 [2]: 111 µM
- selectivity ratio [3]: 44.5

Structure (SMILES): O=C(NC1CN2CCC1CC2)c1cc(-c2ccccc2)nc2ccccc12 (stereo not drawn)
- EC50 [1]: 3.5 µM
- CC50 [2]: 46.5 µM
- selectivity ratio [3]: 13.3

Structure (SMILES): CCN(CC)CCNC(=O)c1cc(-c2ccccc2)nc2ccccc12
- EC50 [1]: 0.8 µM
- CC50 [2]: 45.1 µM
- selectivity ratio [3]: 56.4

Structure (SMILES): O=C(NCCN1CCCC1)c1cc(-c2ccccc2)nc2ccccc12
- EC50 [1]: 0.4 µM
- CC50 [2]: 46.7 µM
- selectivity ratio [3]: 117

Structure (SMILES): CN(C)c1ccc(NC(=O)c2cc(-c3ccccc3)nc3ccccc23)cc1
- EC50 [1]: > 100 µM
- CC50 [2]: > 350 µM
- selectivity ratio [3]: > 3.5

Structure (SMILES): CCN(CC)CCNC(=O)c1cc(-c2c(C)noc2C)nc2ccccc12
- EC50 [1]: > 50 µM
- CC50 [2]: 129 µM

Structure (SMILES): CCN(CC)CCNC(=O)c1cc(-c2cccs2)nc2ccccc12
- EC50 [1]: 0.6 µM
- CC50 [2]: 37.4 µM
- selectivity ratio [3]: 62.3

Structure (SMILES): CC(C)Oc1cc(C(=O)NCCN)c2ccccc2n1
- EC50 [1]: 3.5 µM
- CC50 [2]: 149 µM
- selectivity ratio [3]: 42.5

Structure (SMILES): CCN(CC)CCNC(=O)c1cc(-c2ccn[nH]2)nc2ccccc12
- EC50 [1]: 19.4 µM
- CC50 [2]: 132 µM
- selectivity ratio [3]: 6.8

Structure (SMILES): CC(C)Oc1cc(C(=O)NC2CCN(C)CC2)c2ccccc2n1
- EC50 [1]: 17.8 µM
- CC50 [2]: 101 µM
- selectivity ratio [3]: 5.7

Structure (SMILES): CCN(CC)CCNC(=O)c1cc(-c2ccoc2)nc2ccccc12
- EC50 [1]: 1.5 µM
- CC50 [2]: 122 µM
- selectivity ratio [3]: 81.7

Structure (SMILES): CN(C)CCCNC(=O)c1cc(-c2ccccc2)nc2ccccc12
- EC50 [1]: 3.5 µM
- CC50 [2]: 44.9 µM
- selectivity ratio [3]: 12.8

Structure (SMILES): CCN(CC)CCNC(=O)c1cc(-c2ccc(-c3ccccc3)cc2)nc2ccccc12
- EC50 [1]: > 10 µM
- CC50 [2]: 9.8 µM

Structure (SMILES): Cc1ccc2c(c1)c1c3n2CCNC3CCC1 (stereo not drawn)
- EC50 [1]: 8.4 µM
- CC50 [2]: 19 µM

Structure (SMILES): CCN(CC)CCNC(=O)c1cc(OCC2CC2)nc2ccccc12
- EC50 [1]: 7.1 µM
- CC50 [2]: 38.5 µM
- selectivity ratio [3]: 5.4

Structure (SMILES): CCC(C)Oc1cc(C(=O)NCCN(CC)CC)c2ccccc2n1 (stereo not drawn)
- EC50 [1]: 2.8 µM
- CC50 [2]: 15.7 µM
- selectivity ratio [3]: 5.6

Structure (SMILES): NNC(=O)c1cc(-c2ccccc2)nc2ccccc12
- EC50 [1]: 100 µM
- CC50 [2]: > 300 µM
- selectivity ratio [3]: > 3

Structure (SMILES): CCN(CC)CCNC(=O)c1cc(-c2ccncc2)nc2ccccc12
- EC50 [1]: 6.6 µM
- CC50 [2]: 174 µM
- selectivity ratio [3]: 26.3

Structure (SMILES): CCN(CC)CCNC(=O)c1cc(/C=C/c2ccccc2)nc2ccccc12
- EC50 [1]: 0.8 µM
- CC50 [2]: 11.5 µM
- selectivity ratio [3]: 14.4

Structure (SMILES): CCN(CC)CCNC(=O)c1cc(-c2cnc(OC)nc2)nc2ccccc12
- EC50 [1]: 87.6 µM
- CC50 [2]: 174 µM
- selectivity ratio [3]: 2

Structure (SMILES): CCN(CC)CCNC(=O)c1cc(-c2ccnn2C)nc2ccccc12
- EC50 [1]: 36.3 µM
- CC50 [2]: 133 µM
- selectivity ratio [3]: 3.7

Structure (SMILES): CCN(CC)CCNC(=O)c1cc(-c2ccc(Cl)s2)nc2ccccc12
- EC50 [1]: 0.8 µM
- CC50 [2]: 6.1 µM
- selectivity ratio [3]: 7.6

Structure (SMILES): CC(C)Oc1cc(C(=O)NCCCN(C)C)c2ccccc2n1
- EC50 [1]: 11.4 µM
- CC50 [2]: 122 µM
- selectivity ratio [3]: 10.7

Structure (SMILES): CCN(CC)CCNC(=O)c1cc(-c2ccc3c(c2)CCO3)nc2ccccc12
- EC50 [1]: 1.6 µM
- CC50 [2]: 29.5 µM
- selectivity ratio [3]: 18.4

Structure (SMILES): CCC(CC)Oc1cc(C(=O)NCCN(CC)CC)c2ccccc2n1
- EC50 [1]: > 10 µM
- CC50 [2]: 9.5 µM

Structure (SMILES): CCN(CC)CCNC(=O)c1cc(OC)nc2ccccc12
- EC50 [1]: 52.5 µM
- CC50 [2]: > 250 µM
- selectivity ratio [3]: > 4.8

Structure (SMILES): CN(C)CCNC(=O)c1cc(-c2ccccc2)nc2ccc(Cl)cc12
- EC50 [1]: 1.2 µM
- CC50 [2]: 14.3 µM
- selectivity ratio [3]: 11.9

Structure (SMILES): CC(C)Oc1cc(C(=O)N2CCN(C)CC2)c2ccccc2n1
- EC50 [1]: > 100 µM
- CC50 [2]: > 300 µM

Structure (SMILES): O=C(NCCCn1ccnc1)c1cc(-c2cccs2)nc2ccccc12
- EC50 [1]: 8.9 µM
- CC50 [2]: 55.7 µM
- selectivity ratio [3]: 6.3

Structure (SMILES): CCN(CC)CCNC(=O)c1cc(-c2cnc(N(C)C)nc2)nc2ccccc12
- EC50 [1]: 24.6 µM
- CC50 [2]: 74.2 µM
- selectivity ratio [3]: 3

Structure (SMILES): CN(C)CCNC(=O)c1cc(-c2ccccc2)nc2ccc(F)cc12
- EC50 [1]: 0.6 µM
- CC50 [2]: 38.8 µM
- selectivity ratio [3]: 64.7

Structure (SMILES): CCN(CC)CCNC(=O)c1cc(-c2ccccc2)nc2ccc(OC)cc12
- EC50 [1]: 12.3 µM
- CC50 [2]: 27.5 µM
- selectivity ratio [3]: 2.2

Structure (SMILES): CCN(CC)CCCNC(=O)c1cc(-c2ccccc2)nc2ccccc12
- EC50 [1]: 9.6 µM
- CC50 [2]: 45.4 µM
- selectivity ratio [3]: 4.7

Structure (SMILES): CCN(CC)CCNC(=O)c1cc(-c2ccc(CN3CCOCC3)cc2)nc2ccccc12
- EC50 [1]: > 80 µM
- CC50 [2]: 79.2 µM

Structure (SMILES): CC(C)Oc1cc(C(=O)NCCN(C)C)c2ccccc2n1
- EC50 [1]: 1.7 µM
- CC50 [2]: 38.5 µM
- selectivity ratio [3]: 22.6

Structure (SMILES): NNC(=O)c1cc(-c2cccs2)nc2ccccc12
- EC50 [1]: 11.9 µM
- CC50 [2]: > 100 µM
- selectivity ratio [3]: > 8.4

Structure (SMILES): CCN(CC)CCNC(=O)c1cc(-c2ccccc2)nc2ccc(Cl)cc12
- EC50 [1]: 1.9 µM
- CC50 [2]: 13.5 µM
- selectivity ratio [3]: 7.1

Structure (SMILES): CCN(CC)CCNC(=O)c1cc(-c2ccc(COC)cc2)nc2ccccc12
- EC50 [1]: 17.4 µM
- CC50 [2]: 46.6 µM
- selectivity ratio [3]: 2.7
